Yeast growth inh = yeast BB579 growth reduction in restrictive medium; S. cerevisiae BB579 growth, OD615, 48 h; inhibition, % at 10 µM; 140,000 compounds, 0.51% hits;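 active = inhibition above a set limit, 3 SD over the mean compound inhibition, cut at about 44% in these data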
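test system = yeast BB579 (DeaD) | buffer or medium = restrictive CSMM-D medium | doses = single compound dose of 10 µM, 0.25% DMSO final | times = 4 h preincubation and 48 h exposure at 30 °C | technique = culture absorbance at 615 nm | benchmarks = amphotericin B 10 µg/mL, positive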
Yeast life ext = extends the lifespan of yeast; inhibition of the nicotinamide effect, % at 10 µM; AID 775; S. cerevisiae growth with nicotinamide, OD615; deaD strain in restrictive glucose medium; 130,000 compounds, 0.68% hits;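 active = inhibition above a set limit, placed 3 SD over the median of all compounds, cut at about 26% in these data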
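Material: Modified budding yeast, DeaD strain | Medium: Restrictive glucose medium | Probe or stimulus: 1.5 mM nicotinamide | Dosing: Single dose 10 µM compound, 0.25% DMSO | Times: 48 h at 30 °C | Technique: OD615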
Insulin prom inh = TRM-6 insulin promoter activity inhibition. 130,000 compounds, 0.9% hits. TRM-6 cells, insulin promoter-eGFP reporter, imaging; reporter expression induced with tamoxifen. inhibition, % at 2 µM;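 active = inhibition above the mean plus 3 SD, with well images judged a real hit on visual review, cut at about 60% in these data, passing the limit was not always enough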
RAM inhibit = yeast RAM network inhibition; S. cerevisiae dse1pr::URA3 reporter, 5-FOA growth OD615, 2 d; analog-sensitive cbk1-as2 kinase mutant strain; inhibition, % at 50 µM; 190,000 compounds, 1.8% hits;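 active = inhibition above a set limit, 3 SD over mean compound inhibition, cut at about 8.4% in these data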;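 note: inhibition rescues growth on 5-FOA so higher OD means more RAM inhibition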
HMGR II inh = inhibitors of class II HMG-CoA reductase from Enterococcus faecalis. inhibition, % at 10 µM. 190,000 compounds, 0.41% hits. purified E. faecalis HMGR, NADPH absorbance 340 nm kinetic;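 active = inhibition above a set limit, the median over all tested compounds plus 3 SD, cut at about 9.5% in these data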;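 note: enzyme runs in reverse so mevalonate oxidation gives rising NADPH absorbance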
Each line names hits and unclear results; the compound was inactive in the other large screens. Most compounds without a hit are left out; they make up all but 3.7% or so of the library.

CSc1nc(Cl)c(Cc2ccc(OC(C)C)cc2)c(N(C)C)n1	RAM inhibit 8.9 (no result: Insulin prom inh)
O=C(NCCSc1ccccc1)c1cncc(Br)c1	Insulin prom inh 75
O=C(NC1CCCCC1)C(c1ccncc1)N(CC1CCCO1)C(=O)C(F)(F)F (stereo not given)	Insulin prom inh 90.0
CC(C)Cc1nc(N2CCN(C(=O)c3ccco3)CC2)c(C#N)c2c1CCC2	RAM inhibit 9.2
COc1ccc(NC(=S)N2CCCN(Cc3cc(C)ccc3C)C2)cc1	none (no result: Yeast growth inh, Yeast life ext)
O=C(N/N=C/c1ccco1)c1cc(-c2cccc3ccccc23)n[nH]1	none
CC1(c2ccccc2)CC(C)(C)N2C(=O)Cc3cccc1c32 (stereo not given)	none (no result: Yeast growth inh, Yeast life ext)
CC1(C)CC(=NOC(=O)c2ccccc2)CC(C)(C)N1O	Yeast growth inh 74
c1ccc(CSCc2nc3ccccc3[nH]2)cc1	Insulin prom inh 76
CCN(C(=O)CSc1nnc(C)n1-c1ccccc1)C1CCS(=O)(=O)C1 (stereo not given)	none (no result: Yeast growth inh, Yeast life ext)
Cc1[nH]nc2c1C(C(C)c1ccccc1)C(C#N)=C(N)O2 (stereo not given)	none (no result: Yeast growth inh, Yeast life ext)
Cc1ccc(CC(=O)NC2CCSC2=O)cc1 (stereo not given)	none (no result: Yeast growth inh, Yeast life ext)
Cc1ccc(NC(=O)CSc2nc(C)c(C)c(C)n2)c([N+](=O)[O-])c1	RAM inhibit 8.5
CN1C(=O)c2cccc3c(Cl)ccc(c23)C1=O	Yeast growth inh 61
Nc1nsc2ccccc12	Yeast growth inh 46
Oc1ccc(COCc2ccccc2)c2cccnc12	Yeast growth inh 99.2 (no result: Insulin prom inh)
CCOc1ccc(NC(=S)N2CCC(N(C)CCN3CCOCC3)CC2)cc1	none
CCOC(=O)C(C#N)c1ccccn1 (stereo not given)	none
CCOC(=O)c1c(-c2ccccc2Cl)csc1NC(=O)CSc1nc(C)cc(=O)[nH]1	none
COc1ccc(C(=O)NC(=S)NNC(=O)c2cnccn2)cc1	Yeast growth inh 81
Cc1c(NC2=NC(C)(C)Cc3ccccc32)c(=O)n(-c2ccccc2)n1C	HMGR II inh 11 (no result: Yeast life ext)
Cc1cc(C)c(C(=O)CN2C(=O)NC3(CCCCCC3)C2=O)cc1C	none (no result: Yeast growth inh, Yeast life ext, Insulin prom inh)
Cc1ccc(S(=O)(=O)NCCC(=O)OCC(=O)Nc2cccc(S(=O)(=O)NC3=NCCCCC3)c2)cc1	none (no result: Yeast growth inh, Yeast life ext)
N#CC(C#N)=Cc1cc2ccccc2nc1N1CCOCC1	HMGR II inh 14
CCOc1ccc(CCNC(=O)c2cc3sccc3n2CC)cc1OCC	RAM inhibit 9.0
O=C(CN(Cc1ccco1)S(=O)(=O)c1ccccc1)N/N=C/c1ccccc1C(=O)O	none (no result: Yeast growth inh, Yeast life ext, Insulin prom inh)
Cc1c(Nc2cc(Cl)c3nonc3c2[N+](=O)[O-])c(=O)n(-c2ccccc2)n1C	Insulin prom inh 100 (no result: Yeast growth inh, Yeast life ext)
O=S(=O)(Cc1ccccc1)Cc1cnc(Cl)s1	none (no result: Yeast growth inh, Yeast life ext, Insulin prom inh)
CC(C)COCc1ccc(O)c2ncccc12	none (no result: Yeast growth inh, Yeast life ext, Insulin prom inh)
O=C(CCCCCNc1nc(=S)[nH]c2ccccc12)NCCC1=CCCCC1	none (no result: Yeast growth inh, Yeast life ext)
O=C(COc1cccc(Cl)c1)Nc1ccc2c(c1)CCC2	none
CCC(=O)Nc1ccc(C(=O)CSc2nc3ccc(C)cc3[nH]2)cc1	none
CC(C)COC(=O)Nc1nnc(SCCOc2ccccc2)s1	HMGR II inh 13.3
CCOC(=O)N1CCN(C(=O)CN(c2ccccc2)S(C)(=O)=O)CC1	none (no result: Yeast growth inh, Yeast life ext, Insulin prom inh)
CCOC(=O)c1c(-c2ccc(C)o2)csc1NC(=O)CSc1nnnn1-c1ccccc1	RAM inhibit 8.6
COc1ccc(-c2c(C(C)=O)c(C)nc3sc4c(=N)n(N)cnc4c23)cc1	none (no result: Insulin prom inh)
CN(C)CCCN(C(=O)c1ccc(S(=O)(=O)N(C)C)cc1)c1nc2cc3c(cc2s1)OCO3	none (no result: Yeast growth inh, Yeast life ext)
Cc1ccn2c(/C=N/OCc3ccc(F)cc3)c(-c3ccc(Cl)cc3)nc2c1	RAM inhibit 9.7
CC/C(=C1/C(=O)CC(C)(C)C(C(=O)OC)C1=O)N1CCCC1 (stereo not given)	Yeast life ext 30
C=CCn1c(O)c(C(CC)=NCCN2CCOCC2)c(=O)[nH]c1=O	Yeast life ext 37 (no result: Insulin prom inh)
COc1ccc2oc(C(=O)OCc3c(C)noc3C)c(C)c2c1	none (no result: Yeast growth inh, Yeast life ext)
COc1ccc(OCCNS(=O)(=O)c2ccc3oc4ccccc4c3c2)cc1	none

Screening results from PubChem.
